ASAP1 inh = inhibitors of human ASAP1 ArfGAP activity. Q9ULH1. ASAP1-stimulated ARF1 GTP hydrolysis, GDP FP detection. inhibition, % at 16.5 µM. actives 0.19% (n = 360,000). AID 624377; in the data active means inhibition above about 25%;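 further: 0% = vehicle with enzyme and substrate and 100% = no enzyme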
ARFGAP1 inhibitor = rat ARFGAP1 inhibition. Q62848. Arfgap1-stimulated ARF1 GTP hydrolysis, GDP FP detection. inhibition, % at 16.5 µM. actives 0.26% (n = 360,000). AID 651572;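 active means inhibition above a per-plate limit, mean inhibition of low control wells plus 3 SD, cut at about 25% in these data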;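 further: 0% = DMSO wells with enzyme and 100% = wells lacking Arfgap1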
Target sequence (Q62848 1-136 limits assumed): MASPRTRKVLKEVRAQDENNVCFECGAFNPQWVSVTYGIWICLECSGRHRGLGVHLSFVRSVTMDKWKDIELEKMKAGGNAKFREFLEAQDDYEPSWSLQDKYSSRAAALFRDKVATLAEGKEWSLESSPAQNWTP
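System: truncated rat Arfgap1 GAP domain / Benchmarks: high control wells lacking Arfgap1, low control full reaction with DMSO / Times: compound-enzyme preincubation 20 min, reaction 120 min, detection 60 min, 25 °C / Repeats: one replicate per compound / Also added: human ARF1(Δ1-17)-GTP substrate / Measured by: Tracer-displacement fluorescence polarization with EDTA stop, 620/688 nm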
PAFAH1B3 FP inh = PAFAH1B3 (human) inhibition; recombinant PAFAH1B3, FP-rhodamine probe, fluorescence polarization; inhibition, % at 3.39 µM; actives 0.28% (n = 340,000); Q15102; AID 492972;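 active means inhibition above the screen-wide average of all tested compounds plus 3 SD, cut at about 25% in these data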;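 further: 0% = enzyme with DMSO only and 100% = wells lacking PAFAH1B3 protein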
Target sequence (Q15102 whole entry, looked up): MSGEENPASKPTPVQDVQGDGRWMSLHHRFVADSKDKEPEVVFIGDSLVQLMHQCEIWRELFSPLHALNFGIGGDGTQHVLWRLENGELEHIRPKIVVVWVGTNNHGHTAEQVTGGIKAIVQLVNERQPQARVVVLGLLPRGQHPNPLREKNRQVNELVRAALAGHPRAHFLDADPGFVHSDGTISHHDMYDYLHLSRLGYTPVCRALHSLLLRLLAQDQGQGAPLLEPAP
pPAFAH FP inh = pPAFAH (human) enzyme inhibition; inhibition, % at 3.39 µM; Q13093; recombinant pPAFAH, FP-rhodamine probe fluorescence polarization; actives 1.5% (n = 330,000);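 active means inhibition above the mean inhibition across the screen plus 3 SD, cut at about 25% in these data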;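 further: inhibitors block binding of the rhodamine activity-based probe so polarization drops; 0% = enzyme with DMSO and 100% = wells lacking pPAFAH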
PAFAH1B2 inh = PAFAH1B2 (human) inhibition | recombinant PAFAH1B2, FP-rhodamine activity probe, fluorescence polarization | inhibition, % at 3.39 µM | actives 1.2% (n = 340,000) | AID 492953;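 active means inhibition above the mean of all tested compounds plus 3 SD, cut at about 24% in these data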;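 further: 0% = enzyme with DMSO and 100% = wells lacking PAFAH1B2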
Target sequence (P68402 whole entry, looked up): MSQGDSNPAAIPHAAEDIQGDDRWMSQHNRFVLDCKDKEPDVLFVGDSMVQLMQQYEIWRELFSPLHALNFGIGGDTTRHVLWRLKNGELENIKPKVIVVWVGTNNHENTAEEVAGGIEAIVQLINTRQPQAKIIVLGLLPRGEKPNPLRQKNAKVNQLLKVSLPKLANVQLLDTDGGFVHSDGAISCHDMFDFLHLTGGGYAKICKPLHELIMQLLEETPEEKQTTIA
PAFAH2 inh = inhibitors of human PAFAH2; Q99487; recombinant PAFAH2, FP-rhodamine activity probe, fluorescence polarization; inhibition, % at 3.39 µM; actives 0.99% (n = 340,000); AID 492956;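 active means inhibition above the mean over all tested compounds plus 3 SD, cut at about 30% in these data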;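 further: inhibitors block probe labeling of enzyme so polarization drops; 0% = enzyme with DMSO and 100% = wells lacking PAFAH2 protein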
Numbers without * were called inactive; nt = no result shown. Sampled rows, rich in hits. Any-hit rate of the full collection: about 2.7%.

SMILES	ASAP1 inh	ARFGAP1 inhibitor	PAFAH1B3 FP inh	pPAFAH FP inh	PAFAH1B2 inh	PAFAH2 inh
O=C(NCC1COc2ccccc2O1)C1CCN(S(=O)(=O)c2ccc(Cl)cc2)CC1 (stereo not given)	-12	8	2	4	29*	-4
O=C(Nc1ccc(OC(F)(F)F)cc1)c1[nH]ncc1[N+](=O)[O-]	-5	-1	6	18	3	37*
Cc1cc(-c2nnc3n2N=C(c2ccc(-c4ccccc4)cc2)CS3)n[nH]1	10	20	5	2	-5	5
CC(C)(C)NC(=O)C12CC3CC(CC(Cl)(C3)C1)C2	6	-7	1	4	17	-1
O=C(O)COc1ccccc1/C=N/NC(=O)CN1CCN(S(=O)(=O)c2ccc(Br)cc2)CC1	1	13	3	4	27*	2
CCOC(=O)c1c(C)oc2c1c(C=NCC1CCCO1)c(O)c1ccccc12 (stereo not given)	-3	-6	12	nt	4	12
Cc1nc2c(S(=O)(=O)c3ccccc3)cnn2c(C)c1C	-7	4	5	10	3	3
O=C(Cc1nnc(NC(=O)c2ccccc2)s1)N/N=C/c1ccc(O)cc1	10	-7	11	6	6	8
CCN(CC)S(=O)(=O)c1ccc(NC(=O)COC(=O)c2ccc(NC(=O)CC#N)cc2)cc1	0	11	6	26*	-8	-7
COc1cccc(N2CCN(C(=O)c3ccc(CS(=O)Cc4ccc(Cl)cc4)o3)CC2)c1 (stereo not given)	-5	4	-1	11	3	8
CCOC(=O)C1=C(COC(=O)c2cc([N+](=O)[O-])ccc2Cl)NC(=O)NC1C (stereo not given)	6	-15	nt	nt	nt	nt
CCCCCCCCCCCCCC(=O)O	11	-4	14	2	35*	12
O=C1CCC/C=C\C[C@@H](CC(=O)N(CCO)Cc2ccccc2)C(=O)N2CCC[C@H]2CO1	1	-12	13	4	2	10
Cc1csc(NC(=O)CSc2nnc(-c3cc(C)on3)o2)n1	14	-10	18	3	-2	10
Cc1ccc([C@H]2C(C(=O)O)=C[C@@H](C(C)(C)C)N2S(=O)(=O)c2ccc(C)cc2)cc1	-10	-14	1	2	24*	5
COc1ccccc1NS(=O)(=O)c1ccc(C(N)=O)cc1	-11	14	1	-3	3	-4
O=C(NNS(=O)(=O)c1ccc(Cl)cc1)c1cc(-c2ccccc2)n[nH]1	-8	9	3	6	6	-1
CCCc1cc(=O)n2[nH]c(C)nc2n1	-6	-1	5	-6	-2	1
CCOC(=O)C1=CCC(c2ccccc2C(F)(F)F)N(S(=O)(=O)c2ccc(C)cc2)C1 (stereo not given)	-5	4	nt	nt	nt	nt
Cc1ccccc1C(c1ncccc1C)N(C)C(=O)C1CCN(CCOc2ccc(Cl)cc2Cl)CC1 (stereo not given)	2	20	nt	nt	nt	nt
O=C(COC(=O)c1c[nH]c2ccccc12)NC1CCCCC1	-15	-5	9	28*	6	83*
CCN(CC)S(=O)(=O)c1ccc(/C=C/C(=O)OCC(=O)NCc2ccco2)cc1	1	-5	-6	30*	9	75*
Cc1ccc(SCCC(=O)OCC(=O)Nc2ccc(C(N)=O)cc2)cc1	7	20	1	8	26*	13
O=[N+]([O-])c1cccc(N/N=C/c2cc([N+](=O)[O-])ccc2O)c1	-8	10	8	28*	-1	39*
CCCS(=O)(=O)c1c(S(=O)(=O)CCC)c2c(C)cccn2c1C(N)=O	0	11	2	5	4	-5
SMILES	ASAP1 inh	ARFGAP1 inhibitor	PAFAH1B3 FP inh	pPAFAH FP inh	PAFAH1B2 inh	PAFAH2 inh
O=S(=O)(NCc1ccc(Cl)c(Cl)c1)c1cc(Cl)ccc1N1CC[C@@H](O)C1	2	16	nt	nt	nt	nt
O=C(COC(=O)c1ccc([N+](=O)[O-])s1)NCc1ccccc1	-2	10	16	23	11	11
CN(C(=O)c1cccc(COc2ccc(Cl)cc2Cl)c1)c1ccccc1	-7	8	-7	2	27*	-1
CCCC(=O)Nc1sc(-c2ccccc2)c(-c2ccccc2)c1C(=O)O	-22	-15	-1	6	42*	5
O=C(COC(=O)C12CC3CC(CC(Br)(C3)C1)C2)Nc1ccc2[nH]c(=O)[nH]c2c1	12	11	2	7	37*	3
CC(C)(C)S(=O)(=O)N1C[C@H]2CC(=O)C=C2[C@@H]1CCO	-4	-1	nt	nt	nt	nt
O=C(C1CCCN1C(=O)c1cccs1)N1CCN(S(=O)(=O)c2ccc(F)cc2)CC1 (stereo not given)	-5	-2	11	2	29*	-3
O=C(O)COc1ccccc1C(Nc1ccccn1)c1cc(Cl)c2cccnc2c1O (stereo not given)	-9	6	3	32*	2	29
Cc1cc(C)cc(OCC(=O)OCC(=O)NC2CC2)c1	-3	5	12	27*	-3	1
CN1OC[C@@H]2CN[C@H](c3ccc(N4CCCCC4)cc3)C[C@@H]21	-3	-1	nt	nt	nt	nt
CSCCC(NS(=O)(=O)c1c(Cl)cccc1Cl)C(=O)O (stereo not given)	-13	-3	3	-3	-2	2
Cc1cc(C(=O)Nc2c(C)nn(Cc3ccccc3Cl)c2C)no1	0	3	4	26*	3	-1
CCC(=O)Nc1ccc(C(=O)OCC(=O)c2ccc(C)c([N+](=O)[O-])c2)cc1	2	2	11	5	-3	13
O=S(=O)(O)c1cc(Cl)cc(N=Nc2ccc(O)cc2O)c1O	-2	-29	26*	nt	42*	35*
CNc1nc(NCCOC23CC4CC(CC(C4)C2)C3)nc(OCC(F)(F)F)n1	8	9	3	-1	31*	6
Cc1cc(O)c(C(=O)/C=C/c2ccc(Cl)cc2)c(=O)o1	-3	1	9	27*	3	7
CCn1c(CNC(=O)COc2ccc(C(C)C)cc2)nnc1SCC(=O)Nc1ccccc1C(C)C	-12	9	6	30*	3	2
Cc1ccc(S(=O)(=O)n2cc(CO)c3ccccc32)cc1	-6	5	6	nt	47*	3
CSc1ccccc1N=Cc1nc(-c2ccccc2)oc1O	2	5	3	14	-1	19
COc1ccc(Cn2ccnc2SCC(=O)Nc2ccccc2F)cc1	5	-4	7	2	13	6
